# Data from ChEMBL document CHEMBL1795208 (J Med Chem, 2011).
# Assays:
# Assay type in all cases: functional, cell-based
# [1] = Antiproliferative activity against human JMAR cells after 72 hrs by MTS/PMS assay
# Procedure, shortened: (§1)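 Cells kept in Advanced DMEM/F12 (1:1) with non-essential amino acids, 2 mM L-glutamine, penicillin, streptomycin and 10% FBS at 37 °C, 5% CO2. Seeded at 2000/well, attached overnight. Compound added in DMSO across a concentration range (1% DMSO final) for 72 h. Viable cells read by MTS/PMS and normalized to 1% DMSO controls (100%). IC50 taken from separate triplicate experiments.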
# [2] = system: SK-BR-3; assay: Antiproliferative activity against human SKBR3 cells expressing HER2 after 72 hrs by MTS/PMS assay; settings: SK-BR-3, 72 h; procedure, shortened: as §1
# [3] = system: MCF7; assay: Antiproliferative activity against human MCF7 cells expressing estrogen receptor after 72 hrs by MTS/PMS assay; settings: MCF7, 72 h; procedure, shortened: as §1
# [4] = Antiproliferative activity against human MDA1986 cells after 72 hrs by MTS/PMS assay; settings: MDA1986, 72 h; procedure, shortened: as §1
# [5] = system: SK-MEL-28; assay: Antiproliferative activity against human SK-MEL-28 cells after 72 hrs by MTS/PMS assay; settings: SK-MEL-28, 72 h; procedure, shortened: as §1
# [6] = Antiproliferative activity against human androgen-independent PC3MM2 cells after 72 hrs by MTS/PMS assay; settings: PC3MM2, 72 h; procedure, shortened: as §1
# [7] = Antiproliferative activity against human androgen-dependent LNCaP-LN3 cells after 72 hrs by MTS/PMS assay; settings: LNCaP-LN3, 72 h; procedure, shortened: as §1
# [8] = system: B16-F10; assay: Antiproliferative activity against mouse B16F10 cells after 72 hrs by MTS/PMS assay; settings: B16-F10, 72 h; procedure, shortened: as §1
Structure (SMILES),IC50 [1],IC50 [2],IC50 [3],IC50 [4],IC50 [5],IC50 [6],IC50 [7],IC50 [8]
COc1cccc(-c2cc(C(=O)Nc3cc4ccc(OCCN(C)C)c(C)c4oc3=O)ccc2OC)c1,18.4 µM,1.02 µM,1.46 µM,17.5 µM,14.7 µM,4.17 µM,6.65 µM,15.7 µM
COc1cccc(-c2cc(C(=O)Nc3cc4ccc(OC5C=CCNC5)c(C)c4oc3=O)ccc2OC)c1 (centres undefined),3.4 µM,1.61 µM,1.73 µM,6.54 µM,5.41 µM,4.4 µM,4.27 µM,2.94 µM
COc1cccc(-c2cc(C(=O)Nc3cc4cc(OC)c(OC5CNC[C@@H](O)[C@H]5O)c(C)c4oc3=O)ccc2OC)c1 (some centres undefined),11.5 µM,3.65 µM,3.34 µM,13.8 µM,13.8 µM,6.84 µM,9.45 µM,5.04 µM
COc1cccc(-c2cc(C(=O)Nc3cc4cc(OC)c(OC5C=CCNC5)c(C)c4oc3=O)ccc2OC)c1 (centres undefined),11.6 µM,1.21 µM,1.68 µM,5.9 µM,5.41 µM,3.57 µM,5.4 µM,2.86 µM
COc1cccc(-c2cc(C(=O)Nc3cc4cc(OC)c(OC5CCCNC5)c(C)c4oc3=O)ccc2OC)c1 (centres undefined),5.7 µM,2.27 µM,2.9 µM,6.4 µM,7.19 µM,2.59 µM,3.66 µM,1.84 µM
COc1cccc(-c2cc(C(=O)Nc3cc4ccc(OC5CC(C)(C)C[C@@H](O)[C@H]5O)c(C)c4oc3=O)ccc2OC)c1 (some centres undefined),8.5 µM,> 100 µM,> 100 µM,18.8 µM,3.47 µM,2.49 µM,1.24 µM,15.9 µM
COc1cccc(-c2cc(C(=O)Nc3cc4ccc(O[C@H]5C[C@H](O)CO5)c(C)c4oc3=O)ccc2OC)c1,24.1 µM,35.2 µM,> 100 µM,6.9 µM,21.4 µM,10.1 µM,3.72 µM,12.7 µM
COc1cccc(-c2cc(C(=O)Nc3cc4ccc(OC5C=CCN(C)C5)c(C)c4oc3=O)ccc2OC)c1 (centres undefined),11.4 µM,2.92 µM,5.29 µM,7.7 µM,10.8 µM,1.73 µM,1.22 µM,6.4 µM
COc1cccc(-c2cc(C(=O)Nc3cc4cc(OC)c(OC5C=CCN(C)C5)c(C)c4oc3=O)ccc2OC)c1 (centres undefined),18.4 µM,1.96 µM,5.27 µM,16.4 µM,31.5 µM,3.87 µM,4.49 µM,6.14 µM
COc1cccc(-c2cc(C(=O)Nc3cc4ccc(O[C@@H]5OC[C@@H](O)[C@H]5O)c(OC)c4oc3=O)ccc2OC)c1,2.71 µM,7.57 µM,11.7 µM,5.73 µM,6.41 µM,10.6 µM,2.6 µM,1.3 µM
COc1cccc(-c2cc(C(=O)Nc3cc4ccc(O[C@@H]5O[C@H](CO)C[C@@H](O)[C@H]5O)c(C)c4oc3=O)ccc2OC)c1,5.8 µM,9.59 µM,11.1 µM,5.7 µM,10.7 µM,4.58 µM,3.23 µM,9.6 µM
COc1cccc(-c2cc(C(=O)Nc3cc4cc(OC)c(OC5CCNCC5)c(C)c4oc3=O)ccc2OC)c1,10.9 µM,1.2 µM,2.82 µM,14.6 µM,5.75 µM,4.02 µM,5.27 µM,1.84 µM
COc1cccc(-c2cc(C(=O)Nc3cc4ccc(OC5CCCN(C)C5)c(C)c4oc3=O)ccc2OC)c1 (centres undefined),12.6 µM,2.06 µM,5.04 µM,4.5 µM,6.14 µM,4.23 µM,1.22 µM,2.6 µM
